TRPC4 agonist: opens the mouse TRPC4 cation channel. Q9QUQ5. HEK293 TRPC4beta/mu-opioid, Fluo4 calcium fluorescence; active compounds read high. B-score at 10 µM. 310,000 compounds, 0.49% hits. AID 2237;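 active = B-score above 5 SD of library B-scores, and initial fluorescence ratio not above library mean plus 5 SD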;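 also: positive B-score marks a calcium rise read as TRPC4 activation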
Target sequence (Q9QUQ5 whole entry, looked up): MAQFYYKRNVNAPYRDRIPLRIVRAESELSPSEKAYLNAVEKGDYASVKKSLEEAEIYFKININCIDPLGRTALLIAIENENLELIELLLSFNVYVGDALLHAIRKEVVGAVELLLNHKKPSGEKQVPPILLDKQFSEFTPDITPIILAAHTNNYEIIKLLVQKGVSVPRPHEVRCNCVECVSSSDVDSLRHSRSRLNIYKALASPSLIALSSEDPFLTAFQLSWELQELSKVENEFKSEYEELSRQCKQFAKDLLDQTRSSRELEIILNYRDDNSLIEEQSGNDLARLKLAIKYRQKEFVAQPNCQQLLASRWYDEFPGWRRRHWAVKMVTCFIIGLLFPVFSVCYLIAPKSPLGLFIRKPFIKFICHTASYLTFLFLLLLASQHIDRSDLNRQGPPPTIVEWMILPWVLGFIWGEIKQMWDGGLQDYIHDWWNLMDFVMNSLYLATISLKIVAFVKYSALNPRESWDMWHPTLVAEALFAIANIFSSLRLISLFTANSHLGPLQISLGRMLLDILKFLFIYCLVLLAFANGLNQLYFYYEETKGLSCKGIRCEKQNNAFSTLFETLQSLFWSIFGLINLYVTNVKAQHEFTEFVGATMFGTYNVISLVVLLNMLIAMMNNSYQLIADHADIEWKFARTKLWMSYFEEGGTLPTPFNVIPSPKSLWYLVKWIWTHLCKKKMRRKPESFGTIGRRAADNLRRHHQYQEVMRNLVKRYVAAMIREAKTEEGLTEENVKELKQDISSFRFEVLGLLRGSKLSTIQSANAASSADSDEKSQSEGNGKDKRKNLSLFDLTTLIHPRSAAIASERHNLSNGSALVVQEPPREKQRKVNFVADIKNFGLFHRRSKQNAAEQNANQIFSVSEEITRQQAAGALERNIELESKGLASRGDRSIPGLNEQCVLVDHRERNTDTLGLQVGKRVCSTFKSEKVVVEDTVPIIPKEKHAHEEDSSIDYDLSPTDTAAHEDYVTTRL
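Material: TRPC4beta and mu-opioid receptor HEK293 stable cells | Incubation: 45 min room-temperature Fluo4 loading, 110 s read | Detection: Kinetic Fluo4 calcium fluorescence | Measure: Integrated baseline-normalised fluorescence ratio, converted to per-well B score | Benchmarks: Low control buffer alone, high control maximal DAMGO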
TRPC6 activator: activators of mouse TRPC6 channel; AID 2550; 310,000 compounds, 0.13% hits; HEK293-TRPC6 membrane potential dye fluorescence; active compounds read high; B-score at 10 µM;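 active = B-score of the integrated fluorescence ratio above library mean plus 3 SD, and starting fluorescence ratio within library mean plus 5 SD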;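 also: higher score means more depolarization so channel activation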
TRPC6 inhibitor: blocks the mouse TRPC6 cation channel; B-score at 10 µM; HEK293-TRPC6, membrane potential dye, ACh-evoked depolarization; active compounds read low; 310,000 compounds, 1.1% hits; Q61143;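 active = B-score under library mean minus 3 SD, initial fluorescence not abnormally high, positive integrated signal ratio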;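 also: B-score derived from integrated fluorescence ratio over the kinetic read; more negative B-score means stronger inhibition of depolarization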
TRPC4 PAM: TRPC4 (mouse) allosteric potentiation; HEK293 TRPC4beta/mu-opioid, DAMGO EC20, Fluo-4 Ca2+ flux; active compounds read high; B-score at 10 µM; 310,000 compounds, 0.42% hits; AID 2227;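 active = B-score of calcium response area above 5 SD of library B-scores, with initial fluorescence ratio within 5 SD of library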
TRPC4 block: TRPC4 (mouse) channel inhibition; B-score at 10 µM; 300,000 compounds, 0.39% hits; Q9QUQ5; HEK293 TRPC4beta/mu-opioid, DAMGO-evoked Fluo4 calcium flux; active compounds read low;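 active = B-score over 3 SD under the library average, no early fluorescence shift, positive overall ratio signal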
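Assay system: TRPC4beta/mu-opioid receptor HEK293 cell line; compound dosing: single concentration per test compound; detection: Fluo4 Ca2+ flux fluorescence; evaluation: per-well B score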
TRPC4 sel inh 2: second selectivity test of TRPC6 inhibitors: effect on mouse TRPC4; 920 compounds, 42% hits; HEK293 TRPC4/MOR, membrane potential dye fluorescence; channel activated by saturating DAMGO dose; shares compounds with TRPC6 inhibitor; inhibition, % at 10 µM;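 active = compounds whose fluorescence signal differed from control wells by over 3 SD, either direction, in both duplicate plates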
TRPC4 spec: mouse TRPC4 off-target activity of TRPC6 inhibitors; AID 2777; shares compounds with TRPC6 inhibitor; 920 compounds, 61% hits; HEK293 TRPC4/mu-opioid, membrane potential fluorescence; activity change, negative = inhibition, % at 10 µM;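 active = rise or fall in signal beyond 3 SD of buffer-only wells in both replicate plates, either sign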;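 also: integrated kinetic ratio of fluorescence range over baseline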
HEK293 MPD ctr 2-1: parental HEK293 nonspecific activity of TRPC6 inhibitors, second screen | shares compounds with TRPC6 inhibitor | parental HEK293 membrane potential dye fluorescence; maximal acetylcholine challenge after compound addition | signal change vs control, % at 10 µM | 920 compounds, 31% hits | AID 2779;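 active = membrane potential signal moving either way by over 3 SD of the maximum-effect control, in both duplicate plates, meaning non-specific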
HEK293 MPD ctr-1: checks TRPC6 inhibitor effects in parental HEK293 cells. shares compounds with TRPC6 inhibitor. parental HEK293 membrane potential dye fluorescence. membrane potential signal change, % at 10 µM. 920 compounds, 60% hits. AID 2780;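 active = membrane potential signal shifting up or down by more than 3 SD of buffer-only wells, on both duplicate plates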
HEK293 MPD ctr-2: counter-screen for TRPC6 modulators: effect in parental HEK293 cells; membrane potential signal change, % at 10 µM; shares compounds with TRPC6 inhibitor; 2,400 compounds, 51% hits; membrane potential dye fluorescence;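 active = membrane potential signal moves up or down beyond 5 SD from buffer-only wells, on both duplicate plates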
HEK293 MPD ctr 2-2: parental HEK293 nonspecific activity of TRPC6 modulators, second screen. shares compounds with TRPC6 inhibitor. membrane potential dye fluorescence; after compound, maximal acetylcholine stimulation. inhibition, % at 10 µM. 2,400 compounds, 14% hits;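 active = membrane potential signal drops by more than 5 SD from the mean control signal, in both duplicate plates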
TRPC4 ctr mod: selectivity of TRPC6 modulators against mouse TRPC4. shares compounds with TRPC6 inhibitor. HEK293 TRPC4/mu-opioid, membrane potential fluorescence. percent change from control (negative = decrease, positive = increase), % at 10 µM. 2,400 compounds, 69% hits. AID 488927;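 active = membrane potential signal moved up or down beyond 5 SD of buffer control wells, in both duplicate plates, actives on both sides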
TRPC4 ctr inh 2: mouse TRPC4 off-target activity of TRPC6 modulators, second screen | shares compounds with TRPC6 inhibitor | HEK293 TRPC4/mu-opioid, membrane potential dye fluorescence; stimulated with maximal-effect DAMGO | inhibition, % at 10 µM | 2,400 compounds, 55% hits | AID 488928;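 active = drop in membrane potential signal beyond 5 SD of the control wells in both duplicate plates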;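 also: TRPC4 counter screen for TRPC6 hits run under conditions tuned for TRPC6 not TRPC4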
TRPC6 block conf: confirmation of mouse TRPC6 inhibitors | inhibition, % at 10 µM | 3,300 compounds, 43% hits | HEK293-TRPC6, membrane potential dye, ACh-evoked depolarization | shares compounds with TRPC6 inhibitor;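 active = fluorescence ratio falls more than 5 SD below the full-stimulation control mean, in both duplicate runs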;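 also: integrated fluorescence ratio of peak minus minimum over baseline after agonist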
TRPC6 act confirm: confirmation of mouse TRPC6 activators; HEK293-TRPC6 membrane potential dye fluorescence, FDSS; activation, % at 10 µM; shares compounds with TRPC6 inhibitor; 2,800 compounds, 11% hits; AID 488961;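 active = ratio signal rise beyond 5 SD above unstimulated control wells' mean, seen in both duplicate runs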
Large screens that a line does not name were inactive (follow-up assays come after a bar, where shown). This is a sample that favours compounds with a hit; in the whole collection about 2.3% have one here.

COc1cccc(N2CC(C(=O)Nc3nnc(SCCC4OCCO4)s3)CC2=O)c1 (stereo not drawn)	none
CSc1nc2ccc(NC(=O)c3ccc(=O)n(C)n3)cc2s1	TRPC6 inhibitor -5.09 | HEK293 MPD ctr-2 inactive | HEK293 MPD ctr 2-2 inactive | TRPC4 ctr mod inactive | TRPC4 ctr inh 2 inactive | TRPC6 block conf inactive | TRPC6 act confirm inactive
C=CCn1c(=N)c(C(=O)NCCCOC)cc2c(=O)n3cc(C)ccc3nc21	TRPC6 inhibitor -7.5 | TRPC4 sel inh 2 inactive | TRPC4 spec 2.7% | HEK293 MPD ctr 2-1 -54% | HEK293 MPD ctr-1 4.9% | TRPC6 block conf inactive | TRPC6 act confirm inactive
O=C(c1ccc(CS(=O)(=O)Cc2ccccc2)cc1)N1CCCCC1	none
Cc1nnc(C)c2c(C)n(-c3ccccc3)c(C)c12	TRPC6 inhibitor -5.03 | HEK293 MPD ctr-2 -127.0% | HEK293 MPD ctr 2-2 inactive | TRPC4 ctr mod -22.0% | TRPC4 ctr inh 2 50.0% | TRPC6 block conf 45.0% | TRPC6 act confirm inactive
CCOc1ccc(C2Nc3cccc4cccc(c34)N2)cc1OC	none
O=C(N=Nc1c(O)[nH]c2ccc(Cl)cc12)c1cc(-c2cccs2)nc2ccccc12	TRPC6 inhibitor -5.68 | HEK293 MPD ctr-2 inactive | HEK293 MPD ctr 2-2 inactive | TRPC4 ctr mod inactive | TRPC4 ctr inh 2 inactive | TRPC6 block conf inactive | TRPC6 act confirm inactive
CCc1c(C)c(C#N)c2nc3ccccc3n2c1NC	none
Nc1c2c(nc3ccccc13)N(C1CCCCC1)CC2	TRPC6 inhibitor -12, TRPC4 block -6 | TRPC4 sel inh 2 27% | TRPC4 spec -28% | HEK293 MPD ctr 2-1 -2.5% | HEK293 MPD ctr-1 -388% | TRPC6 block conf 109% | TRPC6 act confirm inactive
CCc1ccc(OCC(=O)Nc2cccc3c2CCCC3)cc1	TRPC6 inhibitor -5.04 | HEK293 MPD ctr-2 inactive | HEK293 MPD ctr 2-2 inactive | TRPC4 ctr mod inactive | TRPC4 ctr inh 2 inactive | TRPC6 block conf inactive | TRPC6 act confirm inactive
O=C(CCN1CCCCO1)N1CCCC(Nc2ccc(F)c(F)c2)C1 (stereo not drawn)	TRPC6 inhibitor -5.8 | HEK293 MPD ctr-2 inactive | HEK293 MPD ctr 2-2 inactive | TRPC4 ctr mod 8.5% | TRPC4 ctr inh 2 inactive | TRPC6 block conf 46%
O=C(COC(=O)c1ccccc1C(=O)N1CCN(c2ccccc2)CC1)Nc1ccccc1	none
CN1CCN(c2nc(-c3cccc([N+](=O)[O-])c3)nc3ccccc23)CC1	TRPC6 inhibitor -6.13 | HEK293 MPD ctr-2 -206.5% | HEK293 MPD ctr 2-2 inactive | TRPC4 ctr mod -43.0% | TRPC4 ctr inh 2 63.0% | TRPC6 block conf 54.0% | TRPC6 act confirm inactive
C[N+](C)(C)C/C=C1/COCO1	TRPC6 inhibitor -6.7 | TRPC4 sel inh 2 inactive | TRPC4 spec 0.5% | HEK293 MPD ctr 2-1 inactive | HEK293 MPD ctr-1 0.3% | TRPC6 block conf inactive
Cc1ccc(Nc2c(-c3ccc(N4CCOCC4)cc3)nc3ncccn23)cc1C	TRPC6 inhibitor -6.1 | HEK293 MPD ctr-2 inactive | HEK293 MPD ctr 2-2 inactive | TRPC4 ctr mod -26% | TRPC4 ctr inh 2 80% | TRPC6 block conf inactive | TRPC6 act confirm inactive
CC1CCN(S(=O)(=O)c2ccc(NC(=O)C3CCN(C(=O)c4ccco4)CC3)cc2)CC1	none
COc1cccc(CNC(=O)CN2C(=O)CSc3ccc(S(=O)(=O)N4CCOCC4)cc32)c1	none
Fc1ccccc1OCCCn1ccnc1	none
O=C(/C=C1\NCC2c3ccccc3CCN2C1=O)c1ccccc1 (stereo not drawn)	TRPC6 inhibitor -6.1 | HEK293 MPD ctr-2 171% | HEK293 MPD ctr 2-2 inactive | TRPC4 ctr mod 14% | TRPC4 ctr inh 2 inactive | TRPC6 block conf 72%
CCN1CCCC1CNC(=O)c1ccc(Sc2ccccc2Cl)c([N+](=O)[O-])c1 (stereo not drawn)	TRPC6 inhibitor -7.1 | HEK293 MPD ctr-2 inactive | HEK293 MPD ctr 2-2 inactive | TRPC4 ctr mod inactive | TRPC4 ctr inh 2 44% | TRPC6 block conf 42% | TRPC6 act confirm inactive
Cc1ccc2[nH]c3c(=O)n(CCN4CCOCC4)cnc3c2c1	none
CCc1nc2cccnc2n1-c1ccc(CC(=O)O)cc1	none
CN1CCN(Cc2nc3ccccc3c(=O)n2CC#N)CC1	TRPC6 inhibitor -6.9 | TRPC4 sel inh 2 inactive | TRPC4 spec inactive | HEK293 MPD ctr 2-1 inactive | HEK293 MPD ctr-1 inactive | TRPC6 block conf inactive | TRPC6 act confirm inactive
COc1cccc(NC(=O)CC(=O)c2ccccc2)c1	none
COC(=O)c1ccc(N2CCN(C)CC2)c(NC(=O)c2sc3ccccc3c2Cl)c1	TRPC4 agonist 71, TRPC6 inhibitor -6.7 | HEK293 MPD ctr-2 -196% | HEK293 MPD ctr 2-2 inactive | TRPC4 ctr mod -46% | TRPC4 ctr inh 2 74% | TRPC6 block conf inactive | TRPC6 act confirm inactive

Screening data from PubChem.
